Measurements: ChEMBL document CHEMBL2021810, “Synthesis, anticancer activities, and cellular uptake studies of lipophilic derivatives of doxorubicin succinate” (J Med Chem, 2012)
Calls of active or inactive are those of the source. The calls are words filed in the database; no cut-off is given here.

Assays:
[1] = system: MDA-MB-361; test: Inhibition of cell proliferation of human MDA-MB-361 cells at 1 uM after 96 to 120 hrs by CellTiter assay; assay type: functional
[2] = system: MDA-MB-361; test: Growth inhibition of human MDA-MB-361 cells at 1 uM after 96 hrs by CellTiter assay; assay type: functional, cell-based
[3] = system: HT-29; test: Inhibition of cell proliferation of human HT-29 cells at 1 uM after 96 to 120 hrs by CellTiter assay; assay type: functional
[4] = system: CCRF-CEM; test: Inhibition of cell proliferation of human CCRF-CEM cells after 96 hrs by CellTiter assay; assay type: functional, cell-based
[5] = system: SK-OV-3; test: Inhibition of cell proliferation of human SKOV3 cells at 1 uM after 96 to 120 hrs by CellTiter assay; assay type: functional
[6] = system: MDA-MB-361; test: Inhibition of cell proliferation of human MDA-MB-361 cells at 1 uM by CellTiter assay; assay type: functional, cell-based; conditions: TDE = time-dependent effect
[7] = system: CCRF-CEM; test: Inhibition of cell proliferation of human CCRF-CEM cells at 1 uM by CellTiter assay; assay type: functional, cell-based; conditions: TDE = time-dependent effect
[8] = system: HT-29; test: Growth inhibition of human HT-29 cells at 1 uM after 96 hrs by CellTiter assay; assay type: functional, cell-based
[9] = system: CCRF-CEM; test: Growth inhibition of human CCRF-CEM cells at 1 uM after 96 hrs by CellTiter assay; assay type: functional, cell-based
[10] = system: SK-OV-3; test: Inhibition of cell proliferation of human SKOV3 cells at 1 uM by CellTiter assay; assay type: functional, cell-based; conditions: TDE = time-dependent effect
[11] = system: MDA-MB-468; test: Inhibition of cell proliferation of human MDA-MB-468 cells at 1 uM by CellTiter assay; assay type: functional, cell-based; conditions: TDE = time-dependent effect
[12] = system: MDA-MB-468; test: Growth inhibition of human MDA-MB-468 cells at 1 uM after 96 hrs by CellTiter assay; assay type: functional, cell-based
[13] = system: HT-29; test: Inhibition of cell proliferation of human HT-29 cells at 1 uM by CellTiter assay; assay type: functional, cell-based; conditions: TDE = time-dependent effect
[14] = system: CCRF-CEM; test: Inhibition of cell proliferation of human CCRF-CEM cells at 1 uM after 96 to 120 hrs by CellTiter assay; assay type: functional
[15] = system: MDA-MB-468; test: Inhibition of cell proliferation of human MDA-MB-468 cells at 1 uM after 96 to 120 hrs by CellTiter assay; assay type: functional
[16] = system: SK-OV-3; test: Growth inhibition of human SKOV3 cells at 1 uM after 96 hrs by CellTiter assay; assay type: functional, cell-based
[17] = molecular target: DNA topoisomerase 2-alpha (Homo sapiens) (UniProt P11388); test: Inhibition of topoisomerase 2-mediated KDNA decatenation at 25 uM after 30 mins by gel electrophoretic analysis
Sequence of DNA topoisomerase 2-alpha (Homo sapiens) (P11388 whole entry): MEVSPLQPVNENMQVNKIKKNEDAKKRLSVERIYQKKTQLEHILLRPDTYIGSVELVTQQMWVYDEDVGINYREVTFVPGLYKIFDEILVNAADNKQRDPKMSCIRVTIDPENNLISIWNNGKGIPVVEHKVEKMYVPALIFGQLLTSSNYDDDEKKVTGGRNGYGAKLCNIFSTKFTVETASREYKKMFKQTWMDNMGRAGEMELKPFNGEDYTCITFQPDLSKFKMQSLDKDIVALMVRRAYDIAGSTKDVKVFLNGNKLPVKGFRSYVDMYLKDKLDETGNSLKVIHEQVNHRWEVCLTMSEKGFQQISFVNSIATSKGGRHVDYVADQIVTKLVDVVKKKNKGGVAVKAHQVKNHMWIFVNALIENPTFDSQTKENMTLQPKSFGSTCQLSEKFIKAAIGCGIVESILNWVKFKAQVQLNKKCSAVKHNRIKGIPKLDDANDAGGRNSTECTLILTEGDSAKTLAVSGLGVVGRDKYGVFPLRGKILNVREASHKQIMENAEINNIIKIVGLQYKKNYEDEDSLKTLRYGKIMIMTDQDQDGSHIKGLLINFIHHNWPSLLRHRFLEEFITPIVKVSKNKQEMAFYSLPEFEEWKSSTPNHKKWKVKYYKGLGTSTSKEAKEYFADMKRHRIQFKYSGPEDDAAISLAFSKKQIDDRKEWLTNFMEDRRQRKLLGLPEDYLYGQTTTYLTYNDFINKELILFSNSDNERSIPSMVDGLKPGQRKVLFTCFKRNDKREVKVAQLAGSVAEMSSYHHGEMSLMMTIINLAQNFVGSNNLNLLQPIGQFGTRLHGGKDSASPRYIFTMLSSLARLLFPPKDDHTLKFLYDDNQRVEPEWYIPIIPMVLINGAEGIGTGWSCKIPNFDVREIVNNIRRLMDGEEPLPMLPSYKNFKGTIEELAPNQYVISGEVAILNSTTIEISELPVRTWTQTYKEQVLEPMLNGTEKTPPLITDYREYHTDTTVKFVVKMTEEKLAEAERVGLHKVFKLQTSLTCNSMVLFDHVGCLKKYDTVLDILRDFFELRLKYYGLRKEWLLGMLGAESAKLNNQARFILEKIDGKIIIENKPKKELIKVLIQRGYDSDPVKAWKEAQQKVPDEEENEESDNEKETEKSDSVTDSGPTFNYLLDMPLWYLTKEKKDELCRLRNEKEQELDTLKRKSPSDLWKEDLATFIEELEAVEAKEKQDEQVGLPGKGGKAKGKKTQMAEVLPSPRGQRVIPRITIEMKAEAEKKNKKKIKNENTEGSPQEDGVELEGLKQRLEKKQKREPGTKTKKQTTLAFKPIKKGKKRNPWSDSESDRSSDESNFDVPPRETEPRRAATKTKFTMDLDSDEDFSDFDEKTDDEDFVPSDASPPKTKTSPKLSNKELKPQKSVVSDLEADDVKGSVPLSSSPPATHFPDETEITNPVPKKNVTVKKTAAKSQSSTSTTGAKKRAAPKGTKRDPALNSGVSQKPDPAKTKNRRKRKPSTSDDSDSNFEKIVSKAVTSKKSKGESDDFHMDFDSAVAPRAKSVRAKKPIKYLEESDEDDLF
Summary of the method: (§1)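 Eukaryotic Topo II decatenation of kDNA (0.1 μg) in Tris-HCl 50 mM pH 8.0, NaCl 150 mM, MgCl2 10 mM, DTT 0.5 mM, ATP 2 mM with compound at 1–25 μM final, 30 min at 37 °C; stopped with sarkosyl buffer; products resolved on 1% agarose with ethidium bromide.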

[18] = Drug uptake in doxorubicin-resistant human SKOV3 cell nucleus at 5 uM after 1 hr by confocal microscopic analysis; assay type: ADME, cell-based; conditions: sk-ov-3, 1 h
Summary of the method: (§2)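 Coverslip-grown SK-OV-3 cells (seeded overnight, EMEM) treated with 5 μM compound in opti-MEM for 1 h at 37 °C, PBS-washed three times, mounted and imaged by laser scanning confocal microscopy using rhodamine and phase contrast channels for Dox fluorescence.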

[19] = system: SK-OV-3; test: Cytotoxicity against human SKOV3 cells after 48 hrs; assay type: functional, cell-based; conditions: SK-OV-3, 48 h
[20] = system: SK-OV-3; test: Cytotoxicity against human SKOV3 cells at 10 uM incubated for 2 hrs followed by incubation in compound-free medium for 72 hrs by MTT assay; assay type: functional
Summary of the method: (§3)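 SK-OV-3 cells plated overnight at 5000 cells/well; exposed to compound (up to 10 μM), then medium replaced with drug-free medium for 72 h; MTT added 2 h, formazan read at 490 nm; % cytotoxicity = (OD untreated − OD treated)/OD untreated × 100.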

[21] = molecular target: DNA topoisomerase 2-alpha (Homo sapiens) (UniProt P11388); conditions: 5 uM
[22] = system: MDA-MB-468; test: Inhibition of cell proliferation of human MDA-MB-468 cells at 1 uM after 120 hrs by CellTiter assay; assay type: functional; conditions: MDA-MB-468, 120 h
[23] = Cellular uptake in doxorubicin-resistant human SKOV3 cells at 5 uM incubated for 1 hr followed by incubation with fresh media for 24 hrs measured by confocal microscopic analysis; assay type: ADME, cell-based, Cytoplasm; conditions: sk-ov-3, 1 h
Summary of the method: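 SK-OV-3 cells seeded overnight on coverslips in EMEM, exposed to 5 μM compound in opti-MEM for 1 h at 37 °C, washed, then kept in fresh serum-containing medium 24 h; PBS-washed and imaged by laser scanning confocal microscopy, rhodamine and phase contrast channels.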

[24] = Drug metabolism in human CCRF-CEM cells assessed as compound hydrolysis at 1 uM after 48 hrs by HPLC analysis; assay type: ADME, cell-based; conditions: read-out: Drug metabolism
Summary of the method: (§4)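 CCRF-CEM cells grown in serum-free RPMI, exposed to 1 μM compound 4 h at 37 °C, then moved to drug-free serum-free RPMI for set times; pellets washed with ice-cold PBS, extracted with methanol/chloroform/isopropanol (4:3:1), filtered; parent and released Dox quantified by HPLC at 490 nm.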

[25] = Drug metabolism in human CCRF-CEM cells assessed as compound hydrolysis at 1 uM after 12 hrs by HPLC analysis; assay type: ADME, cell-based; conditions: read-out: Drug metabolism; summary of the method: as §4
[26] = Drug uptake in doxorubicin-resistant human SKOV3 cell cytoplasm at 5 uM after 1 hr by confocal microscopic analysis; assay type: ADME, cell-based; conditions: sk-ov-3, 1 h; summary of the method: as §2
[27] = Half life in fetal bovine serum at 1 mM by HPLC analysis; assay type: ADME, cell-free, Bos taurus; conditions: cattle
Summary of the method: (§5)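 Compound (50 μL of 1 mM DMSO stock) incubated in 1 mL of 100% FBS or PBS pH 7.0 at 37 °C with shaking; aliquots taken from 10 min to 96 h, diluted with water, analysed by HPLC at 490 nm; peak areas give % remaining and % released Dox.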

[28] = system: SK-OV-3; test: Cytotoxicity against human SKOV3 cells at 5 to 10 uM by MTT assay relative to doxorubicin; assay type: functional; summary of the method: as §3
[29] = system: SK-OV-3; test: Cytotoxicity against human SKOV3 cells at > = 100 nM after 72 hrs by MTT assay; assay type: functional, cell-based; summary of the method: as §3
[30] = system: SK-OV-3; test: Cytotoxicity against human SKOV3 cells at 10 uM incubated for 1 hr followed by incubation in compound-free medium for 72 hrs by MTT assay; assay type: functional; summary of the method: as §3
[31] = Drug metabolism in fetal bovine serum assessed as compound hydrolysis at 1 uM after 12 hrs by HPLC analysis
[32] = molecular target: DNA topoisomerase 2-alpha (Homo sapiens) (UniProt P11388); test: Inhibition of topoisomerase 2-mediated KDNA decatenation at 15 to 20 uM after 30 mins by gel electrophoretic analysis; summary of the method: as §1
[33] = system: SK-OV-3; test: Cellular uptake in doxorubicin-resistant human SKOV3 cells at 5 uM after 30 mins by FACS analysis relative to doxorubicin; assay type: ADME, cell-based; conditions: sk-ov-3, 0.5 h
Summary of the method: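 SK-OV-3 cells plated overnight in EMEM (2 × 10^5 cells/well); compound 5 μM added in opti-MEM, 30 min at 37 °C; cells trypsinized, PBS-washed, analysed by flow cytometry on FL2 channel; mean fluorescence of 10000 cells; triplicate.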

[34] = Chemical stability of the compound in pH 8, reaction buffer containing Tris-HCl, NaCl, MgCl2, dithiothreitol and ATP; assay type: physicochemical
Summary of the method: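 Compound held in Topo II reaction buffer (Tris-HCl 50 mM pH 8.0, NaCl 150 mM, MgCl2 10 mM, DTT 0.5 mM, ATP 2 mM) without enzyme; hydrolysis followed by HPLC.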

[35] = system: Serum; test: Binding affinity to serum proteins in fetal bovine serum at 1 mM; assay type: ADME, cell-free, Bos taurus; conditions: cattle, 1000 µM
[36] = Drug metabolism in fetal bovine serum assessed as compound hydrolysis at 1 uM after 48 hrs by HPLC analysis
[37] = system: CCRF-CEM; test: Drug metabolism in human CCRF-CEM cells assessed as doxorubicin formation at 1 uM by HPLC analysis; assay type: ADME, cell-based; conditions: TDE = time-dependent effect; summary of the method: as §4
[38] = Half life in PBS at 1 mM by HPLC analysis; assay type: physicochemical; summary of the method: as §5

IC50 [4] [nM]	Compound	inhibition at 1 µM [1] [%]	growth inhibition (GI) [2]	inhibition at 1 µM [3] [%]	inhibition at 1 µM [5] [%]	inhibition [6]	inhibition [7]	growth inhibition (GI) [8]	growth inhibition (GI) [9]	inhibition [10]	inhibition [11]	growth inhibition (GI) [12]	inhibition [13]	inhibition at 1 µM [14] [%]	inhibition at 1 µM [15] [%]	growth inhibition (GI) [16]	further results
75	CCCCCCCCCCCCCCOC(=O)CCC(=O)OCC(=O)[C@]1(O)Cc2c(O)c3c(c(O)c2[C@@H](O[C@H]2C[C@H](N)[C@H](O)[C@H](C)O2)C1)C(=O)c1c(OC)cccc1C3=O	66	Active	60	54	tde	tde	Active	Active	tde	tde	Active	tde	69	49	Active	–
–	CCCCCCCCCCCCCCCC(=O)N[C@H]1C[C@H](O[C@H]2C[C@](O)(C(=O)CO)Cc3c(O)c4c(c(O)c32)C(=O)c2c(OC)cccc2C4=O)O[C@@H](C)[C@H]1O	–	–	–	–	–	–	–	–	–	–	–	–	–	–	–	inhibition [17]: inactive
75	CCCCCCCCCCCCCCCCNC(=O)CCC(=O)OCC(=O)[C@]1(O)Cc2c(O)c3c(c(O)c2[C@@H](O[C@H]2C[C@H](N)[C@H](O)[C@H](C)O2)C1)C(=O)c1c(OC)cccc1C3=O	66	Active	60	54	tde	tde	Active	Active	tde	tde	Active	tde	69	49	Active	–
45	COc1cccc2c1C(=O)c1c(O)c3c(c(O)c1C2=O)C[C@@](O)(C(=O)CO)C[C@@H]3O[C@H]1C[C@H](N)[C@H](O)[C@H](C)O1 [DOXORUBICIN]	–	–	–	–	–	–	–	–	–	–	–	–	–	–	–	Drug uptake [18]: Active; IC50 [19]: 5000 nM; Activity [20]: 51.5%; inhibition [21]: Active; inhibition at 1 µM [22]: 69.1%; Drug uptake [23]: Not Active
77	CCCCCCCCCCCCCCNC(=O)CCC(=O)OCC(=O)[C@]1(O)Cc2c(O)c3c(c(O)c2[C@@H](O[C@H]2C[C@H](N)[C@H](O)[C@H](C)O2)C1)C(=O)c1c(OC)cccc1C3=O	66	Active	60	54	tde	tde	Active	Active	tde	tde	Active	tde	69	49	Active	metabolised at 48 h, 1 µM [24]: 98%; metabolised at 12 h, 1 µM [25]: > 75%; Drug uptake [26]: Active; half-life at 1000 µM [27]: 8.3 h; fold change (FC) [28]: 1.4; Activity [29]: Active; Activity [30]: 67.1%; metabolised at 12 h, 1 µM [31]: 20%; inhibition [32]: Active; fold change (FC) [33]: 3; Stability [34]: Stable; inhibition at 1 µM [22]: 70.2%; PB [35]: Not Active; metabolised at 48 h, 1 µM [36]: 30%; Drug metabolism [37]: tde; Drug uptake [23]: Active; half-life at 1000 µM [38]: 19.3 h
75	CCCCCCCCCCNC(=O)CCC(=O)OCC(=O)[C@]1(O)Cc2c(O)c3c(c(O)c2[C@@H](O[C@H]2C[C@H](N)[C@H](O)[C@H](C)O2)C1)C(=O)c1c(OC)cccc1C3=O	66	Active	60	54	tde	tde	Active	Active	tde	tde	Active	tde	69	49	Active	–
75	COc1cccc2c1C(=O)c1c(O)c3c(c(O)c1C2=O)C[C@@](O)(C(=O)COC(=O)CCC(=O)O)C[C@@H]3O[C@H]1C[C@H](N)[C@H](O)[C@H](C)O1	66	Active	60	54	tde	tde	Active	Active	tde	tde	Active	tde	69	49	Active	–
75	CCCCCCCCCCCCNC(=O)CCC(=O)OCC(=O)[C@]1(O)Cc2c(O)c3c(c(O)c2[C@@H](O[C@H]2C[C@H](N)[C@H](O)[C@H](C)O2)C1)C(=O)c1c(OC)cccc1C3=O	66	Active	60	54	tde	tde	Active	Active	tde	tde	Active	tde	69	49	Active	–
